Measured values from ChEMBL document CHEMBL3259584, “Antiproliferative novel isoxazoles: modeling, virtual screening, synthesis, and bioactivity evaluation” (Eur J Med Chem, 2014).

Key:
MCF7 = assay: Antiproliferative activity against human MCF7 cells after 5 days by coulter counter analysis; assay type: functional, cell-based; conditions: MCF7, 120 h
Summary of the method: (§1)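 Mouse brain endothelial cells (MBEC), HeLa and MCF-7 were maintained in DMEM with 10 mM Hepes and 10% FBS. Cells were seeded at 10,000 cells per cm2. After 16 h the medium was replaced with fresh medium containing 5-fold serial dilutions of compound. On day 5 cells were trypsinized and counted electronically. IC50 was taken as the concentration halving cell number relative to untreated control counts.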

[1] = Antiproliferative activity against human HMEC1 cells after 5 days by coulter counter analysis; assay type: cell-based; conditions: HMEC-1, 120 h
Summary of the method: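 HMEC-1 human microvascular endothelial cells were grown in EGM-2 MV endothelial medium and plated at 10,000 cells per cm2. After 16 h they received fresh medium with 5-fold dilutions of compound. On day 5 cells were trypsinized and counted with a Coulter counter. IC50 was the concentration reducing cell count by 50% relative to control cultures.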

[2] = Antiproliferative activity against MBEC after 5 days by coulter counter analysis; set-up: species or system Mus musculus; summary of the method: as §1
HeLa = assay: Antiproliferative activity against human HeLa cells after 5 days by coulter counter analysis; assay type: functional, cell-based; conditions: 120 h; summary of the method: as §1

| Compound | IC50 (MCF7) [µM] | IC50 [1] [µM] | IC50 [2] [µM] | IC50 (HeLa) [µM] |
| --- | --- | --- | --- | --- |
| COc1ccc(-c2noc(-c3ccc(OC)cc3)c2C)cc1 | > 100 | > 100 | > 100 | > 100 |
| Oc1ccc(-c2cc(-c3ccc(O)cc3)on2)cc1 | 5.2 | 6.3 | 2.5 | 6 |
| CCc1c(-c2ccc(O)cc2)noc1-c1ccc(O)cc1 | 9.8 | 9.7 | 13 | 16 |
| COc1ccc(-c2cc(-c3ccc(OC)cc3)on2)cc1 | > 100 | > 100 | > 100 | > 100 |
| Oc1ccc2c(c1)CCc1c(-c3ccc(F)cc3)noc1-2 | > 100 | 46 | 38 | > 100 |
| COc1ccc2c(c1)CCc1c(-c3ccc(OC)c(OC)c3)noc1-2 | > 100 | > 100 | > 100 | > 100 |
| Oc1ccc2c(c1)CCc1c(-c3ccc(O)c(O)c3)noc1-2 | 0.72 | 0.42 | 0.96 | 0.97 |
| COc1ccc(-c2cc(-c3ccc([N+](=O)[O-])cc3)on2)cc1 | > 100 | > 100 | > 100 | > 100 |
| Cc1c(-c2ccc(O)cc2)noc1-c1ccc(O)cc1 | 48 | 47 | 19 | 15 |
| Oc1ccc2c(c1)CCc1c(-c3ccc(SC(F)(F)F)cc3)noc1-2 | 81 | 65 | 67 | 55 |
| Oc1ccc(-c2noc3c2CCc2cc(O)c(O)cc2-3)cc1 | 2.1 | 7.4 | 6.8 | 10 |
| COc1ccc(-c2noc3c2CCc2cc(OC)c(OC)cc2-3)cc1 | > 100 | > 100 | > 100 | > 100 |
| COc1ccc2c(c1)CCc1c(-c3ccc(SC(F)(F)F)cc3)noc1-2 | > 100 | > 100 | > 100 | > 100 |
| Oc1ccc(-c2noc3c2CCc2cc(O)c(O)cc2-3)cc1O | 2.1 | 4.2 | 10 | 9.1 |
| COc1ccc(-c2noc3c2CCc2cc(OC)ccc2-3)cc1 | > 100 | > 100 | > 100 | > 100 |
| COc1ccc2c(c1)CCc1c(-c3ccc(F)cc3)noc1-2 | > 100 | > 100 | > 100 | 34 |
| COc1ccc(-c2noc3c2CCc2cc(OC)c(OC)cc2-3)cc1OC | 0.36 | 0.56 | 1.1 | 0.59 |
| CCc1c(-c2ccc(OC)cc2)noc1-c1ccc(OC)cc1 | > 100 | > 100 | > 100 | > 100 |
| Oc1ccc(-c2noc3c2CCc2cc(O)ccc2-3)cc1 | 3.1 | 6.7 | 4.6 | 3.3 |
| O=[N+]([O-])c1ccc(-c2cc(-c3ccc(O)cc3)no2)cc1 | 53 | 27 | 42 | 57 |
